Experimental findings from ChEMBL document CHEMBL1149395, “Beta-substituted cyclohexanecarboxamide: a nonpeptidic framework for the design of potent inhibitors of cathepsin K” (J Med Chem, 2006) are described below.

As a reminder, the IC50 is the point on the concentration scale where inhibition reaches its midpoint. The term CL/F denotes clearance divided by bioavailability, as obtained after extravascular dosing. A word on the half-life: it is the time needed for the level to fall by half in the phase considered. For orientation: bioavailability means the share of a dose that reaches the circulation, judged against a reference dose that is usually intravenous.

The target of data set [1] is T1, Cathepsin K (Oryctolagus cuniculus, UniProt P43236).
T1 sequence (P43236 whole entry): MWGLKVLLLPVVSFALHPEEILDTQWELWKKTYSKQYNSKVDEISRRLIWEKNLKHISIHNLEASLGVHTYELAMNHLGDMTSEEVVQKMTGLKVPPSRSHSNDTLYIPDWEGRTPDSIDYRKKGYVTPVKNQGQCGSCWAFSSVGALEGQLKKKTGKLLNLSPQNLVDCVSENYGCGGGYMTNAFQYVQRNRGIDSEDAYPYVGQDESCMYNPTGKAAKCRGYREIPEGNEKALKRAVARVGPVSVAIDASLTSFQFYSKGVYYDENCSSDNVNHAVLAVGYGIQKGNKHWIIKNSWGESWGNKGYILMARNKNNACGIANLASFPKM
Kind of data set: Inhibitory activity against rabbit Cathepsin K.

The nature of data set [2]: Plasma clearance in dog at 5 mL/kg, po. Type of data set: ADME, organism-based, Canis lupus familiaris. The essentials:
(§1)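 Single compounds given orally as suspensions in 1% methocel to animals fasted overnight, dosed in the morning. Oral dosing volumes were 10 mL/kg for rats, 5 mL/kg for dogs and 1 mL/kg for monkeys. Intravenous comparison dosing went via the jugular vein in PEG-200/H₂O (3:2) at 1 mL/kg. Plasma was sampled at regular intervals, precipitated with 1.5 volumes of acetonitrile, centrifuged and analysed by LC-MS.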

A short description of data set [3]: Half life in squirrel monkey at 1 mL/kg, po. The data set is classed as ADME, organism-based, Saimiri sciureus. As to conditions: in vivo. A digest of the protocol: as §1
The species entered for data set [4] is Oryctolagus cuniculus. As to the kind of experiment: Effect on degradation of collagen in bovine bone by rabbit osteoclast. Type of data set: functional.
The nature of data set [5]: Plasma clearance in squirrel monkey at 1 mL/kg, po. Type of data set: ADME, organism-based, Saimiri sciureus. A digest of the protocol:
as §1

Data set [6] in a line: Half life in dog at 5 mL/kg, po. Type of data set: ADME, organism-based, Canis lupus familiaris. Particulars: in vivo. A digest of the protocol: as §1
The target in data set [7] is Cathepsin K (Homo sapiens, UniProt P43235). Kind of data set: Inhibitory activity against humanized rabbit Cathepsin K.
Data set [8] concerns the target Cathepsin (L and K) (Homo sapiens) (UniProt P43235+P07711). Kind of data set: Selectivity for Cathepsin L over Cathepsin K. The data set is classed as protein assay.
The target of data set [9] is Cathepsin (B and K) (Homo sapiens) (UniProt P43235+P07858). Kind of data set: Selectivity for Cathepsin B over Cathepsin K. Type of data set: protein assay.
Chain of Cathepsin (B and K) (Homo sapiens) (P43235 whole entry, looked up, other chains not shown): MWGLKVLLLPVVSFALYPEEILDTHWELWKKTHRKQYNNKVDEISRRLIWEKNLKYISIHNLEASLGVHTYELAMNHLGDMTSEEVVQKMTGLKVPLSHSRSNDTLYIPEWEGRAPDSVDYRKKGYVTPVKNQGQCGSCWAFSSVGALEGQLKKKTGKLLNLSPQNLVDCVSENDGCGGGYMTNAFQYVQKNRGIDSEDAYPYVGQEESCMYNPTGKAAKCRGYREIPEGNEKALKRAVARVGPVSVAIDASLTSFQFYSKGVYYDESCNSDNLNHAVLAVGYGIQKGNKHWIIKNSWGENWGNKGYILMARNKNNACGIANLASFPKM
The target in data set [10] is Cathepsin (S and K) (Homo sapiens) (UniProt P25774+P43235). As to the kind of experiment: Selectivity for Cathepsin S over Cathepsin K. The data set is classed as protein assay.
Data set [11] is described as follows: Half life in rat at 10 mL/kg, po. Type of data set: ADME, organism-based. Particulars: Sprague-Dawley, in vivo. The essentials: as §1
Data set [12] can be described thus: Plasma clearance in rat at 10 mL/kg, po. Type of data set: ADME, organism-based. Particulars: Sprague-Dawley. The essentials: as §1
A short description of data set [13]: Oral bioavailability in squirrel monkey at 1 mL/kg, po. Type of data set: ADME, organism-based, Saimiri sciureus. Particulars: in vivo. A digest of the protocol:
as §1

A short description of data set [14]: Oral bioavailability in rats at 10 mL/kg, po. The data set is classed as ADME, organism-based. Particulars: Sprague-Dawley, rat, in vivo. The essentials:
as §1

Data set [15] can be described thus: Oral bioavailability in dogs at 5 mL/kg, po. The data set is classed as ADME, organism-based, Canis lupus familiaris. Particulars: dog, in vivo. A digest of the protocol: as §1

Take `CSc1ccc(-c2ccccc2[C@@H]2CCC(F)(F)C[C@H]2C(=O)NCC#N)cc1`: the IC50 in data set [1] stood at 0.32 nM; in data set [4] it was 16 nM; in data set [7], 0.28 nM. The CL/F in data set [2] was determined as 3.6 mL/min/kg; in data set [5] it was 17 mL/min/kg; in data set [12], 8.7 mL/min/kg. In addition, the half-life in [3] was 8.8 h; in data set [6] it was 15 h; in [11] it was 3.5 h. The Selectivity ratio in [8] is 780; in [9], over 36000; in data set [10] it was 940. Moreover, the values for the bioavailability in data set [13], in data set [14] and in data set [15] were 78%, 39% and 55%, respectively.
